In ChEMBL document CHEMBL3822425, “Isatin Derived Spirocyclic Analogues with α-Methylene-γ-butyrolactone as Anticancer Agents: A Structure-Activity Relationship Study” (J Med Chem, 2016):
pEC50, pIC50: −log10 of the molar value. Blank lines part the entries; values can stand above or below the compound they belong to. The source made the active and inactive calls. The calls are words filed in the database; no cut-off is given here.

What was measured:
HeLa [1] = experiment: Induction of apoptosis in human HeLa cells assessed as PARP cleavage after 24 to 48 hrs by Western blot analysis; format: functional, cell-based
In short: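 Cells collected with media and trypsinized pellet combined, lysed in RIPA buffer (pH 8.0), 4-20% SDS-PAGE, Western blot with anti-PARP to detect cleavage; HeLa timepoint 48 h.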

A549 [2] = experiment: Inhibition of TNFalpha-induced IKKbeta-mediated NF-kappaB activity in human A549 cells at 10 uM after 2 hrs followed by TNFalpha addition for 7 hrs by ONE-Glo Luciferase reporter based luminescence assay; format: cell-based
In short: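 A549 luciferase cells grown 5 passages without TNFα then 2 passages with or without 5 ng/mL TNFα; 50,000 per well overnight; 10 µM compound 2 h; then 20 ng/mL TNFα 7 h; PrestoBlue 10 min (560ex/590em) viability; ONE-Glo 10 min, luminescence 1000 ms.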

A549 [3] = experiment: Inhibition of TNFalpha-induced IKKbeta-mediated NF-kappaB activity in human A549 cells at 10 uM after 2 hrs followed by TNFalpha addition for 3 hrs by ONE-Glo Luciferase reporter based luminescence assay; format: cell-based
[4] = Inhibition of TNFalpha-induced IKKbeta-mediated NF-kappaB activity in human A549 cells after 2 hrs followed by TNFalpha addition for 3 hrs by ONE-Glo Luciferase reporter based luminescence assay; format: cell-based
In short: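 A549 NF-κB luciferase cells (hygromycin B-maintained), 50,000 per well overnight; compound 2 h, then 20 ng/mL TNFα 3 h; alamarBlue 3 h as seeding/viability control; ONE-Glo added, 10 min room temperature, luminescence at 1000 ms.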

serum albumin = serum albumin (Homo sapiens, UniProt P02768); experiment: Binding affinity to human serum albumin assessed as half life by HPLC analysis; format: ADME
serum albumin, sequence (P02768 whole entry): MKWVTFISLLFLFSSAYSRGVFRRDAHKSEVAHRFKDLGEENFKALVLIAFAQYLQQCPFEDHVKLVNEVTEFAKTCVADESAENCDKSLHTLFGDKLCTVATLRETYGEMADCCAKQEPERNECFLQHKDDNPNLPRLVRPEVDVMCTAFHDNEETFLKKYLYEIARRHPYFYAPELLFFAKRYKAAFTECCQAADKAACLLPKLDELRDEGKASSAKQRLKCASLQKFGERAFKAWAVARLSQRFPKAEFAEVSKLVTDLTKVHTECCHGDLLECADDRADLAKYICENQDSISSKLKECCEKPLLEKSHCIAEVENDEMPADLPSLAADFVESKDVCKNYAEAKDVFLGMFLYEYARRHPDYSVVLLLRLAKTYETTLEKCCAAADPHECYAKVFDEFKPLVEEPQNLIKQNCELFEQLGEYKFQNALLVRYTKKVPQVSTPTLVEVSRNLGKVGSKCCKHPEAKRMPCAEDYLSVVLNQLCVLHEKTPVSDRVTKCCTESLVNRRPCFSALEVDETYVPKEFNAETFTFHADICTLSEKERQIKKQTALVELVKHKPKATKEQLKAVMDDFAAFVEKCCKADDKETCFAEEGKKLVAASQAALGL

[5] = molecular target: T1, Inhibitor of nuclear factor kappa-B kinase subunit beta (Homo sapiens) (UniProt O14920); experiment: Inhibition of IKKbeta in human MDA-MB-231 cells assessed as reduction in IkappaBalpha phosphorylation by Western blot analysis; format: cell-based
T1 sequence (whole entry): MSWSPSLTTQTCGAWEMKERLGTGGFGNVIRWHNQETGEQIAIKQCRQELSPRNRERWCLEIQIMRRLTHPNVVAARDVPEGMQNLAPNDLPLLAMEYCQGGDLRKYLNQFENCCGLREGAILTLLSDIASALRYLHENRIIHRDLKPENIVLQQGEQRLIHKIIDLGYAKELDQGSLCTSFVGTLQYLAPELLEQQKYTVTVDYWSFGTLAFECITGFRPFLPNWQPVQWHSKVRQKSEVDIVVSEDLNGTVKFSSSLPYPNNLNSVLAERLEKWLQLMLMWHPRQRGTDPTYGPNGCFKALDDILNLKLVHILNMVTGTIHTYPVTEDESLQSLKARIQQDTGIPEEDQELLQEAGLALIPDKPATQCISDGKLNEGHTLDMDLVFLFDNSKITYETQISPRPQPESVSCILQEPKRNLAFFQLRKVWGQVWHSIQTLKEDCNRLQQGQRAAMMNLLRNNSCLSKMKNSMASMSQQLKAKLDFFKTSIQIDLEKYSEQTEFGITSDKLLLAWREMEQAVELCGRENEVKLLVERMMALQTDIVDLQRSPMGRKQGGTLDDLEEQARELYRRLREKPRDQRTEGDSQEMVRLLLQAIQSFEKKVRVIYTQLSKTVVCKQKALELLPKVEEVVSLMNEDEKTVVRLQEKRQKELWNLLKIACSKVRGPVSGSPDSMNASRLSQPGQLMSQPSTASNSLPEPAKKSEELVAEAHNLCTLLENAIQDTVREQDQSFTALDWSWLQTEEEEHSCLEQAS
In short: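 MDA-MB-231 cytoplasmic fractions: swelling 30 min on ice in HEPES/KCl/EDTA/DTT buffer with inhibitors, 1.25% NP-40, centrifuged; lysates on 4-20% gels, PVDF, anti-phospho-IκBα and anti-IκBα, tubulin or GAPDH loading control, ECL detection.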

[6] = molecular target: T1, Inhibitor of nuclear factor kappa-B kinase subunit beta (Homo sapiens); experiment: Inhibition of IKKbeta in human MIAPaCa2 cells assessed as reduction in IkappaBalpha phosphorylation at 10 to 20 uM by Western blot analysis; format: cell-based; conditions: MIA PaCa-2
MDA-MB-231 [7] = experiment: Cytotoxicity against human MDA-MB-231 cells assessed as cell growth inhibition after 3 days by presto blue dye based plate reader method; format: functional
In short: (§1)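 Cells in DMEM high glucose/10% FBS (A2780 in RPMI/10% FBS), 4,000 per well, overnight, then 40 to 0.039 µM or vehicle, 24, 48, 72 h at 37°C, 5% CO2; PrestoBlue 15 min, fluorescence 560ex/590em; growth as 100×[(T−Tz)/(C−Tz)] per NCI algorithm.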

MDA-MB-231 [8] = experiment: Cytotoxicity against human MDA-MB-231 cells assessed as cell growth inhibition at 0.039 to 40 uM by presto blue dye based plate reader method; format: functional; conditions: TDE = time-dependent effect
HeLa [9] = experiment: Anticlonogenic activity against human HeLa cells assessed as inhibition of colony formation after 2 to 7 days by crystal violet staining; format: functional, cell-based
In short: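 HeLa cells seeded at 500-1000 per well, grown 24 h, drug-treated 48 h at 37°C (DMSO control), then fresh medium for 7 days; methanol fixed 15 min, 0.1% crystal violet 30 min at room temperature, colonies over 50 cells counted.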

SK-OV-3 [10] = experiment: Induction of apoptosis in human SKOV3 cells assessed as caspase 3/7 activation after 24 hrs in presence of cisplatin by Caspase Glo-3/7 luminescence assay; format: functional, cell-based
In short: (§2)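 SKOV3 at 3,000 cells per well, overnight; compound 24 h; alamarBlue 3 h with fluorescence 560ex/590em as viability read; Caspase-Glo 3/7 reagent, shaken 30 s, 1 h room temperature, luminescence at 1000 ms integration.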

A2780 [11] = experiment: Potentiation of cisplatin-induced growth inhibition of human A2780 cells assessed as combination index at 1 to 10 uM after 3 days; format: functional
In short: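 Combination index values derived from median effect plots and dose-effect curves of combined treatments.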

A2780 [12] = experiment: Anticancer activity against human A2780 cells xenografted in nude C57B6 mouse orthotopic model of ovarian cancer assessed as tumor growth inhibition administered ip 5 days a week for 4 weeks; format: functional
In short: (§3)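 Nude mice injected with 2 million A2780 ovarian cancer cells; treatment began day 3 (7 groups). Arms: vehicle, 1, 2.5 or 5 mg/kg given 5 days/week to day 30; cisplatin 2 or 4 mg/kg on days 5, 9, 14, 21; or 2.5 mg/kg plus 2 mg/kg cisplatin. Day 30: mice sacrificed, tumors removed and weighed.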

A2780 [13] = experiment: Anticancer activity against human A2780 cells xenografted in nude C57B6 mouse orthotopic model of ovarian cancer assessed as tumor growth inhibition at 5 mg/kg administered ip 5 days a week for 4 weeks; format: functional; conditions: read-out: TGI; in short: as §3
Mus musculus [14] = experiment: Toxicity in nude C57B6 mouse orthotopic model of ovarian cancer xenografted with human A2780 cells assessed overt toxicity at 1 to 5 mg/kg administered ip 5 days a week for 4 weeks; format: organism-based; conditions: in vivo
A2780 [15] = experiment: Anticancer activity against human A2780 cells xenografted in nude C57B6 mouse orthotopic model of ovarian cancer assessed as tumor growth inhibition at 2.5 mg/kg administered ip 5 days a week for 4 weeks; format: functional; conditions: read-out: TGI; in short: as §3
A2780 [16] = experiment: Anticancer activity against human A2780 cells xenografted in nude C57B6 mouse orthotopic model of ovarian cancer assessed as tumor growth inhibition at 2.5 mg/kg administered ip 5 days a week for 4 weeks in presence of 2 mg/kg of cisplatin; format: functional; in short: as §3
Mus musculus [17] = experiment: Downregulation of NF-kappaB p65 in human A2780 cells xenografted in nude C57B6 mouse by immunohistochemistry method; format: functional, organism-based
In short: (§4)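 A2780 tumors from the day-30 nude-mouse study: H&E staining to locate tumor areas, cores punched into a tissue microarray, sections stained with rabbit anti-p65 or anti-Mcl-1 via polymer detection, scored 0-3 by percentage of positive cells (3 = ≥67% positive).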

Mus musculus [18] = experiment: Downregulation of Mcl-1 in human A2780 cells xenografted in nude C57B6 mouse by immunohistochemistry method; format: functional, organism-based; in short: as §4
Mus musculus [19] = experiment: Downregulation of NF-kappaB p65 in human A2780 cells xenografted in nude C57B6 mouse in presence of cisplatin by […]; format: functional, organism-based
Mus musculus [20] = experiment: Downregulation of Mcl-1 in human A2780 cells xenografted in nude C57B6 mouse in presence of cisplatin by […]; format: functional, organism-based
A2780 [21] = experiment: Cytotoxicity against human A2780 cells assessed as cell growth inhibition after 3 days by presto blue dye based plate reader method; format: functional; conditions: A2780, 72 h; in short: as §1
A2780 [22] = experiment: Potency index, ratio of parthenolide EC50 to compound EC50 for cell growth inhibition of human A2780 cells; format: functional
SK-OV-3 [23] = experiment: Induction of apoptosis in human SKOV3 cells assessed as caspase 3/7 activation after 24 hrs in absence of cisplatin by Caspase Glo-3/7 luminescence assay; format: functional, cell-based; in short: as §2
A2780 [24] = experiment: Potency index, ratio of ibrutinib EC50 to compound EC50 for cell growth inhibition of human A2780 cells; format: functional
HeLa [25] = experiment: Cytotoxicity against human HeLa cells expressing GFP assessed as cell growth inhibition after 3 days by presto blue dye based plate reader method; format: functional; conditions: 72 h; in short: as §1
[26] = Cytotoxicity against human MIAPaCa2 cells assessed as cell growth inhibition after 3 days by presto blue dye based plate reader method; format: functional; conditions: MIA PaCa-2, 72 h; in short: as §1
SW480 [27] = experiment: Cytotoxicity against human SW480 cells assessed as cell growth inhibition after 3 days by presto blue dye based plate reader method; format: functional; conditions: SW480, 72 h
HeLa [28] = experiment: Potency index, ratio of parthenolide IC50 to compound IC50 for cell growth inhibition of human HeLa cells; format: functional
MIA PaCa-2 [29] = experiment: Potency index, ratio of parthenolide IC50 to compound IC50 for cell growth inhibition of human MIAPaCa2 cells; format: functional
SW480 [30] = experiment: Potency index, ratio of parthenolide IC50 to compound IC50 for cell growth inhibition of human SW480 cells; format: functional
HeLa [31] = experiment: Potency index, ratio of ibrutinib IC50 to compound IC50 for cell growth inhibition of human HeLa cells; format: functional
MIA PaCa-2 [32] = experiment: Potency index, ratio of ibrutinib IC50 to compound IC50 for cell growth inhibition of human MIAPaCa2 cells; format: functional
SW480 [33] = experiment: Potency index, ratio of ibrutinib IC50 to compound IC50 for cell growth inhibition of human SW480 cells; format: functional

pIC50 [4]: 5.40 | half-life (serum albumin): 4.83 h | inhibition [5]: Active | inhibition [6]: Active
Compound: C=C1CC2(OC1=O)C(=O)Nc1ccccc12 (configuration not stated)
Activity (HeLa [1]): Active | inhibition (A549 [2]): 75% | inhibition (A549 [3]): > 70% | growth inhibition (GI) (MDA-MB-231 [7]): Dose-dependent effect | growth inhibition (GI) (MDA-MB-231 [8]): tde | inhibition (HeLa [9]): Dose-dependent effect | Activity (SK-OV-3 [10]): Active | CI (A2780 [11]): <1 | TGI (A2780 [12]): 10% | inhibition (A2780 [12]): Dose-dependent effect | inhibition in vivo at 5 mg/kg (A2780 [13]): 40% | Activity (Mus musculus [14]): Non-toxic | inhibition in vivo at 2.5 mg/kg (A2780 [15]): 21% | TGI (A2780 [16]): 65% | Activity (Mus musculus [17]): Active | Activity (Mus musculus [18]): Active | Activity (Mus musculus [19]): Active | Activity (Mus musculus [20]): Active | pEC50 (A2780 [21]): 5.64 | Ratio EC50 (A2780 [22]): 4 | Activity (SK-OV-3 [23]): Active

Compound: C=C1CC2(OC1=O)C(=O)Nc1c(C)ccc(C)c12 (configuration not stated)
pEC50 (A2780 [21]): 6.00 | Ratio EC50 (A2780 [22]): 13 | Ratio EC50 (A2780 [24]): 20 | pIC50 (HeLa [25]): 5.49 | pIC50 [26]: 6.05 | pIC50 (SW480 [27]): 5.92 | Ratio IC50 (HeLa [28]): 2 | Ratio IC50 (MIA PaCa-2 [29]): 2 | Ratio IC50 (SW480 [30]): 2 | Ratio IC50 (HeLa [31]): 5 | Ratio IC50 (MIA PaCa-2 [32]): 5 | Ratio IC50 (SW480 [33]): 5
